Screening results (PubChem BioAssay)
GalR3 antag = blocks the human galanin receptor 3; O60755; HEK293 GalR3-CNG cAMP membrane potential fluorescence; galR3 body fused to GalR1 C-terminus; inhibition, % at 3 µM; hit rate 0.44% among 360,000;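 active = inhibition above the screen-wide average plus 3 SD, cut at about 13% in these data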;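 note: forskolin and galanin both at EC90 stimulate the cells; cAMP rise reported by CNG channel membrane potential dye signal; 0% = forskolin plus galanin with DMSO and 100% = forskolin alone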
GPR7 antag = antagonists of human GPR7 (neuropeptides B/W receptor 1) | P48145 | hit rate 1.1% among 290,000 | GPR7-expressing cells, fluorescence antagonist assay | AID 1861 | inhibition, % at 4.4 µM; in the data active = inhibition above about 16%, passing the limit was not always enough;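 note: cells stimulated with the agonist NPW; 0% = agonist with vehicle and 100% = vehicle without agonist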
CHO parental Ca = signal in parental CHO cells, OX1R antagonist counter-screen; parental CHO-K1, ATP-induced calcium, Fluo-8 fluorescence; inhibition, % at 5.6 µM; hit rate 0.63% among 330,000; AID 463079;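 active = inhibition above that plate's mean sample inhibition plus 3 SD, cut at about 26% in these data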;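 note: 0% = ATP-challenged DMSO wells and 100% = DMSO wells without ATP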
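Assay system: parental CHO cells; Read-out basis: percent inhibition of ATP-evoked calcium rise, normalized to controls; Benchmarks: ATP and no-ATP DMSO wells; Compound dosing: single nominal dose of 5.6 µM per compound; Signal: Fluo-8 calcium dye fluorescence; Also added: ATP as calcium-mobilizing challenge; Repeats: singlicate.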
OX1R antag-1 = blocks the human orexin 1 receptor; O43613; CHO/OX1R cells, Fluo-8 calcium fluorescence, orexin A; inhibition, % at 5 µM; hit rate 0.43% among 330,000; AID 434989;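 active = inhibition above its plate's threshold, mean inhibition of all tested compounds on the plate plus 3 SD, cut at about 37% in these data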;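 note: 0% = orexin A challenge wells and 100% = SB-334867-A antagonist wells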
Target sequence (O43613 whole entry, looked up): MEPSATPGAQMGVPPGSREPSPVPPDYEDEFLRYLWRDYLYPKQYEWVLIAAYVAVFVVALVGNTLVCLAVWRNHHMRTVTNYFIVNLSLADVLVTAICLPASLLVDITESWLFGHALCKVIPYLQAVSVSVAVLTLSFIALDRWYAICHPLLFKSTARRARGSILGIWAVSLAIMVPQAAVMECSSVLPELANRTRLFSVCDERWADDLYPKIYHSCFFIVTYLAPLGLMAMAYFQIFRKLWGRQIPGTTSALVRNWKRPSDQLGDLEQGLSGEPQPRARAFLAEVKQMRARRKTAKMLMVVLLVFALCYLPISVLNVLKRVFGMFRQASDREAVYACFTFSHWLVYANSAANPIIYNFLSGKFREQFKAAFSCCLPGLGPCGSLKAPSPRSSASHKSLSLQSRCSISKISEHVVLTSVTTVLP
OX1R antag-2 = antagonists of human orexin 1 receptor (OX1R); O43613; OX1R-expressing cells, FRET antagonist read-out; inhibition, % at 6.6 µM; hit rate 1.8% among 330,000; AID 485270; in the data active = inhibition mostly above about 38%, no sharp cut-off; inactive = mostly below about 40%;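 note: 0% = agonist challenge alone and 100% = reference antagonist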
An asterisk follows results filed as active; · = no result shown. Rows were chosen to be rich in hits. Some 3.1% of all compounds tested hit in one or more screens of this group.

SMILES	GalR3 antag	GPR7 antag	CHO parental Ca	OX1R antag-1	OX1R antag-2
O=C1NC[C@@H](CCCCN2CCN(CCc3ccccc3)C(=O)C2=O)N(Cc2ccccc2)C1=O	-7.1	·	·	·	·
CCOc1ccccc1N1CCN(C(=S)Nc2ccc(S(=O)(=O)Nc3ncccn3)cc2)CC1	-0.8	-15.8	-6.1	-20.8	15.8
CNc1nc(N/N=C/c2cc3c(cc2[N+](=O)[O-])OCO3)nc(Nc2ccccc2)n1	-5.0	-12.3	-23.9	-13.0	43.6*
CCc1ccc(NC(=O)CSc2nc(O)cc(=O)n2C2CCCC2)cc1	-7.7	-17.1	-13.2	-0.1	17.2
CN1c2ccccc2C(C)(C)[C@]12C=Cc1cc(O)ccc1O2	-4.5	19.6	47.7*	20.9	4.9
COc1ccccc1NC(=O)CC1S/C(=N/N=C2\CCCc3ccccc32)NC1=O (stereo not drawn)	1.9	0.1	5.7	20.1	53.9*
O=C(Nc1ccc2ccccc2n1)c1ccccc1Cl	-9.7	14.1	-11.0	-19.4	21.9
CC1N(C)c2cccc3cccc(c23)N1C	-3.5	-14.8	1.9	-10.9	70.2*
O=C(N/N=C/C=C\c1cccc([N+](=O)[O-])c1)c1cccnc1	0.3	-7.0	-4.3	-20.4	35.5*
COc1cc2c(cc1OC)CN(C(=O)c1ccc([N+](=O)[O-])o1)CC2	-7.0	-1.5	-19.5	-22.7	45.6*
O=S(=O)(CS(=O)(=O)c1ccccc1Br)c1ccccc1Br	-6.5	·	·	·	·
CCOC(=O)N1CCN(C(C(=O)NC2CCCC2)c2ccco2)CC1 (stereo not drawn)	-5.4	·	·	·	·
O=C(OCc1nnc(-c2ccc(Cl)cc2)o1)c1ccncc1	-4.5	0.1	-16.1	-28.6	4.9
CCC(C)Sc1cccc(-c2nc3ccc(Cl)cn3c2NCc2ccccc2)c1 (stereo not drawn)	·	·	-16.6	-22.4	44.1
O=C1NC(c2ccccc2)(c2ccccc2)C(=O)N1CNc1ccccn1	-7.3	·	·	·	·
Cc1cc(NS(C)(=O)=O)c(=O)n(Cc2cccc(C(F)(F)F)c2)c1	-3.2	·	·	·	·
Cc1cc(C(=O)N/N=C/c2ccc([N+](=O)[O-])s2)n[nH]1	0.2	-1.6	-3.8	-10.9	53.3*
O=c1/c(=C\c2cc([N+](=O)[O-])cc([N+](=O)[O-])c2O)sc2nc3ccccc3n12	·	-3.4	-0.1	5.7	72.2*
O=C(NCCc1ccccc1)C(c1cccs1)N(C(=O)CCl)c1ccc(Cl)cc1 (stereo not drawn)	-6.3	22.5*	-15.4	-20.8	39.4
O=C(Nc1ccc(C2=NCCN2)cc1)c1ccc(C(=O)Nc2ccc(C3=NCCN3)cc2)c([N+](=O)[O-])c1	-8.1	-6.8	-16.7	-12.2	38.4*
CCOC(=O)c1nn(-c2cccc(OC)c2)c2nc(Nc3ccccc3)cc(=O)n12	1.6	-5.7	93.5*	-5.2	14.0
CCOC(=O)C1=CCC(c2ccc(C)cc2)N(S(=O)(=O)c2ccc(C)cc2)C1 (stereo not drawn)	-5.3	·	·	·	·
COc1ccc(C(=O)NCCCNc2nc3cc(C)cc(C)c3cc2C#N)cc1	6.7	·	·	·	·
CSc1ccccc1OCc1cc(C(=O)N2CCc3c(Cl)cccc3C2)no1	-0.5	-8.8	58.2*	62.3*	41.6
CCC1(C)Cc2c(sc(NC(=S)NC(=O)c3ccccc3)c2C#N)CO1 (stereo not drawn)	-2.2	-4.2	1.7	3.0	11.8
SMILES	GalR3 antag	GPR7 antag	CHO parental Ca	OX1R antag-1	OX1R antag-2
CCOc1ccc(-c2nn3c(-c4ccccc4)nnc3s2)cc1	-4.6	-11.8	-14.1	-0.9	64.4*
COC(=O)c1cc2c(c3c4cc(OC)ccc4n(S(=O)(=O)c4cccc(C)c4)c13)C(=O)N(Cc1ccccc1OC)C2	-5.0	·	·	·	·
Cc1ccc(-c2csc(C(O)c3ccc(F)cc3)n2)cc1C (stereo not drawn)	-0.4	·	·	·	·
Nc1ccc(N2CCCCC2)c(S(=O)(=O)Nc2ccccc2Cl)c1	-9.2	-11.2	-14.7	-20.4	16.9
COc1cccc(-n2nc(C#N)c(Cl)cc2=O)c1	-6.3	41.3*	·	·	·
COCCn1c(SCC(=O)N2CCCc3ccccc32)nc2ccccc2c1=O	-3.3	-7.7	-9.2	2.3	53.0*
Cc1c(NS(=O)(=O)c2cccc(C(=O)N3CCC(C)CC3)c2)c(=O)n(-c2ccccc2)n1C	-3.8	·	-9.0	-10.4	3.2
O=C(Nc1ccc(Br)cc1)NC1CCCCCCC1	-0.2	2.3	40.1*	18.7	27.3
FC(F)(F)c1cccc(NC(=S)NCc2ccccn2)c1	-3.0	20.0*	-8.8	-5.0	13.4
c1ccc(Cn2cnc3ccccc32)cc1	-2.7	10.5	-14.1	16.5	0.1
CCN(CC)c1ccc(/C=N/N(c2ccccc2)c2ccccc2)c(O)c1	0.4	-7.8	-18.5	-23.0	23.0
Cc1cc(C(=O)N2CCN(C/C=C/c3ccccc3)CC2)cs1	·	19.8*	-18.7	-19.1	4.8
Cc1ccc(NC(=O)C2(NC(=O)c3ccccn3)CCCCC2)cc1Br	-0.9	-2.1	-23.6	-3.8	67.7*
CC(=O)Nc1ccc(Br)c2ccccc12	-1.5	-8.3	-7.2	-16.2	7.9
COC(=O)C(Cc1ccc(OC(=O)c2ccc(C(F)(F)F)cc2)cc1)N1Cc2ccccc2C1=O (stereo not drawn)	·	-11.7	40.2*	36.4	10.7
CC1CCCCC1NC(=O)c1ccc(S(=O)(=O)N2CCCC2)cc1 (stereo not drawn)	-3.3	2.1	-7.3	-14.9	11.2
O=C(COc1cccc2ccccc12)Nc1cc(Cl)ccc1C(=O)O	0.2	-15.8	1.1	13.2	67.0*
Cc1cccc(C(=O)NCCC(=O)Nc2ccc(C#N)cc2)c1	-9.0	-4.7	-2.0	-7.5	10.8
Cc1ccc(N/C(N)=N/c2nc(CSc3nnc(C)s3)cc(=O)[nH]2)c(C)c1	-2.8	30.7*	-11.7	-27.1	10.4
COc1cc([C@@H]2CC=C(C(=O)O)[C@H](c3ccccc3F)N2S(=O)(=O)c2ccc(C)cc2)cc(OC)c1OC	-5.8	·	-16.5	0.3	12.8
CCOC(=O)/C(=C/C=C1\Sc2cc(OCC)c(OCC)cc2N1CC)C(C)=O	-4.3	22.8	84.9*	108.0*	25.9
COc1ccccc1N(CC(O)Cn1nc(C)cc1C)S(=O)(=O)c1ccccc1 (stereo not drawn)	-2.5	-9.7	-12.2	11.1	47.4*
c1ccc(N2[C@@H]3c4ccccc4C[C@H]2c2ccccc23)cc1	-5.0	·	·	·	·
CCOC(=O)C1=CCN(S(=O)(=O)c2ccc(Br)cc2)C1c1ccc(F)cc1 (stereo not drawn)	-7.0	·	·	·	·
Cc1cccc(N2CCN(S(=O)(=O)c3ccc4c(c3)C(C)(C)C(=O)N4C)CC2C)c1 (stereo not drawn)	-3.5	-2.4	-7.8	-12.7	6.0
CCCCCC(=O)N/N=C/c1ccc([N+](=O)[O-])o1	0.0	3.6	-5.8	5.6	35.5*
CC(=O)N1c2ccc(S(=O)(=O)N3CCC(C(=O)Nc4cccc(C(F)(F)F)c4)CC3)cc2CC1C (stereo not drawn)	-8.9	20.9	55.1*	23.4	11.4
